From the M2OR odorant receptor database

Key:
Details in all cases: stereoisomer not certain
[1] = molecular target: UniProt L7N1Y8
How it was run: (§1)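 Assay methods differ from source to source, frequently being transient luciferase assays in mammalian cell lines. For each receptor–molecule pair, the label responsive (active) applies when the original authors judged the measured signal statistically different from baseline, and non-responsive (inactive) applies otherwise.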

[2] = molecular target: T1, UniProt Q7TQV4
T1 sequence (whole entry): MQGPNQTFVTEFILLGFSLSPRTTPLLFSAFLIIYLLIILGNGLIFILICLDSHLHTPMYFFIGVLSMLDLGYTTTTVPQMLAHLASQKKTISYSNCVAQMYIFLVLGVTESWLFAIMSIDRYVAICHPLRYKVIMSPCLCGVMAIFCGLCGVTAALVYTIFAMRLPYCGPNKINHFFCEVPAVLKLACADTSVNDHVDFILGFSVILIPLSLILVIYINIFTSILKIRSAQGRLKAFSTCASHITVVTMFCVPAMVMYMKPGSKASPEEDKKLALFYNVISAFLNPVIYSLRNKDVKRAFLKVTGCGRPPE
How it was run: as §1

[3] = molecular target: T2, UniProt L7MU75
T2 sequence (whole entry): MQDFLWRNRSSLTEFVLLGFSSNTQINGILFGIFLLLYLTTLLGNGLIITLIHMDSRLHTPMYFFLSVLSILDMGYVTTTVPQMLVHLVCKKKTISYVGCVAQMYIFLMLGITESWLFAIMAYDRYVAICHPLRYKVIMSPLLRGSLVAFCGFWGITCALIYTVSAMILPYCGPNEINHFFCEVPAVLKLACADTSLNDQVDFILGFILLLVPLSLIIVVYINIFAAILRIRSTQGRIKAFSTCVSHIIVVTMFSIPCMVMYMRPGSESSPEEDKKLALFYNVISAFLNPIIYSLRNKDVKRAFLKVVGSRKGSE
How it was run: as §1

[4] = molecular target: T3, UniProt L7N210
T3 sequence (whole entry): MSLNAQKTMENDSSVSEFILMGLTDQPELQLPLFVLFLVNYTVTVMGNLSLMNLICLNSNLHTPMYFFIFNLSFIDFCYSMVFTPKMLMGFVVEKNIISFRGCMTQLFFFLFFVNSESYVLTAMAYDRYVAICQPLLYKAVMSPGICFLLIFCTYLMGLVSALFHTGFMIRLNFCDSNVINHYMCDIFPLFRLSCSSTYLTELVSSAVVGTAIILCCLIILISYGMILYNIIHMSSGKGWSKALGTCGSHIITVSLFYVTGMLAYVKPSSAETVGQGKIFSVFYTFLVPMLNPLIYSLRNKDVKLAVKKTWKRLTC
How it was run: as §1

[5] = molecular target: T4, UniProt Q3KPB0
T4 sequence (whole entry): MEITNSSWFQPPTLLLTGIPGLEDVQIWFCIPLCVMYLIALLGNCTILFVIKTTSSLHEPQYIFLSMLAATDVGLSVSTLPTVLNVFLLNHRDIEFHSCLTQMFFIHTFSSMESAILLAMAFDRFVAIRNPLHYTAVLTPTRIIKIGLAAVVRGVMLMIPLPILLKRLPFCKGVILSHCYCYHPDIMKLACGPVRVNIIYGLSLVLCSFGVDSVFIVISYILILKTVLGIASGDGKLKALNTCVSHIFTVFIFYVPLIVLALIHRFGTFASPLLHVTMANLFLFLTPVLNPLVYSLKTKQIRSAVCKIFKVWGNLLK
How it was run: as §1

[6] = molecular target: T5, UniProt Q3U0P3
T5 sequence (whole entry): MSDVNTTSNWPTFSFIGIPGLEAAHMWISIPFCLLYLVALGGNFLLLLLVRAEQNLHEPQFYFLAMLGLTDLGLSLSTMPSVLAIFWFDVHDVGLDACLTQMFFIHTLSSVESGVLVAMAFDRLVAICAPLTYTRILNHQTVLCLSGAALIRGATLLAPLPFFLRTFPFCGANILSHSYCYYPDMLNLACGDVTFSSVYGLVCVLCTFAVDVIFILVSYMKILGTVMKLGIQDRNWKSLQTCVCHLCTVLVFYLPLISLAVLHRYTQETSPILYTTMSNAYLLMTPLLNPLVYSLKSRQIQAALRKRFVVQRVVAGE
How it was run: as §1

[7] = molecular target: T6, UniProt Q7TQU8
T6 sequence (whole entry): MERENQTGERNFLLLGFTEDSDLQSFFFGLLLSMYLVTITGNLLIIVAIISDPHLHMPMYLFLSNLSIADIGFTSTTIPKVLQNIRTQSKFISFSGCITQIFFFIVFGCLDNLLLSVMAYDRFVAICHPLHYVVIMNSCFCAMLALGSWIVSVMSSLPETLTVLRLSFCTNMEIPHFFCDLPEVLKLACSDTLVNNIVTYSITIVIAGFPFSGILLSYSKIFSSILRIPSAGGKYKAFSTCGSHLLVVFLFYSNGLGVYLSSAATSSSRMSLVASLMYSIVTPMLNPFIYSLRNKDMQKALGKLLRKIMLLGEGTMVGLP
How it was run: as §1

Measured: odorant receptor agonist call

Chain of UniProt L7N1Y8 (L7N1Y8 as listed by the source): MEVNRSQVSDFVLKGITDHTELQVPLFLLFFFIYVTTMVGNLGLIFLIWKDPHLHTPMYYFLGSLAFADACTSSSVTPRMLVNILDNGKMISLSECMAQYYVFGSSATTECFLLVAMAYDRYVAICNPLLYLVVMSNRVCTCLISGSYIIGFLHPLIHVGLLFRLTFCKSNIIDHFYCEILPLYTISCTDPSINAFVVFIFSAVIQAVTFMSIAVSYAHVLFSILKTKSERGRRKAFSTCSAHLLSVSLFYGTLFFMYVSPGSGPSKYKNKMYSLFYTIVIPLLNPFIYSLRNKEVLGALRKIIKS

O=c1ccc2ccccc2o1
active: [1] | [2]

CCSCC
not listed: [1] | [2]
inactive: all other assays above

CCCCCCCOC(=O)C(C)C
not listed: [1] | [2]
inactive: all other assays above

CCCCCCC(=O)OCCCC
not listed: [1] | [2]
inactive: all other assays above

CSSCc1ccco1
not listed: [1] | [2]
inactive: all other assays above

CCCCCCC=CC=O
not listed: [1] | [2]
inactive: all other assays above

CNc1ccccc1C(=O)OC
inactive: [3] | [5] | [6] | [7]
active: [4]

C=C(C)C1CC=C(C)CC1 (configuration not stated)
not listed: [1] | [2]
inactive: all other assays above

CCc1occc(=O)c1O
active: [3] | [4]
inactive: [5] | [6] | [7]

Cc1c(C)c(C)c(C=O)c(C)c1C
active: [4]
inactive: [3] | [5] | [6] | [7]

O=C(O)CCCCCBr
not listed: [1] | [2]
inactive: all other assays above

CCCCCCC(C=O)=Cc1ccccc1
not listed: [1] | [2]
inactive: all other assays above

OCCc1ccccc1
not listed: [1] | [2]
inactive: all other assays above

O=C(O)C1CCC1
not listed: [1] | [2]
inactive: all other assays above

CC(=O)OCc1ccc2c(c1)OCO2
active: [4]
inactive: [3] | [5] | [6] | [7]

CC1(C)CC(=O)CC(=O)C1
not listed: [1] | [2]
inactive: all other assays above

CC(=O)OCCc1ccccc1
inactive: [3] | [5] | [6] | [7]
active: [4]

CC1CC=CCCCCCCCCCC(=O)C1 (configuration not stated)
not listed: [1] | [2]
inactive: all other assays above

COC(OC)c1ccccc1
not listed: [1] | [2]
inactive: all other assays above

CCCCCCCCCC=CC=O
not listed: [1] | [2]
inactive: all other assays above

C=CC(=C)CCC=C(C)CCC=C(C)C
not listed: [1] | [2]
inactive: all other assays above

CCC(C)O (configuration not stated)
not listed: [1] | [2]
inactive: all other assays above

CC(C)CCN
not listed: [1] | [2]
inactive: all other assays above

O=C(O)CCCCCCCCC(=O)O
not listed: [1] | [2]
inactive: all other assays above

COc1nccnc1C
inactive: [4] | [5] | [6] | [7]
active: [3]

CCCCCCCCCCOC(C)=O
not listed: [1] | [2]
inactive: all other assays above

CCN(CC)CC
not listed: [1] | [2]
inactive: all other assays above

C=CC(C)=CCC=C(C)CCC=C(C)C
not listed: [1] | [2]
inactive: all other assays above

CC=Cc1ccc(OC)cc1
not listed: [1] | [2]
inactive: all other assays above

C=CC(=C)CCC=C(C)C
not listed: [1] | [2]
inactive: all other assays above

CC1CCC(C(C)C)C(=O)C1 (configuration not stated)
not listed: [1] | [2]
inactive: all other assays above

CCCCC=O
not listed: [1] | [2]
inactive: all other assays above

CCCCCC(C=O)=Cc1ccccc1
not listed: [1] | [2]
inactive: all other assays above

O=C([O-])CCCCCCCC(=O)[O-].[H+].[H+]
not listed: [1] | [2]
inactive: all other assays above

Cc1ccc(C(C)C)cc1
not listed: [1] | [2]
inactive: all other assays above

CCOC(=O)CC(C)C
not listed: [1] | [2]
inactive: all other assays above

CCCC=O
not listed: [1] | [2]
inactive: all other assays above

C=C1C2CCC(C2)C1(C)C (configuration not stated)
not listed: [1] | [2]
inactive: all other assays above

CC(=O)C=CC1=C(C)CCCC1(C)C
not listed: [1] | [2]
inactive: all other assays above

OCCCCCCCCCO
not listed: [1] | [2]
inactive: all other assays above

C=CC(=O)CCCCC
not listed: [1] | [2]
inactive: all other assays above

CSSSC
not listed: [1] | [2]
inactive: all other assays above

c1ccc2ncccc2c1
inactive: [5] | [6] | [7]
active: [3] | [4]

CCCCCC=CCCC=O
not listed: [1] | [2]
inactive: all other assays above

CCC=CCCC=CC=O
not listed: [1] | [2]
inactive: all other assays above
